Data from ChEMBL document CHEMBL1155356, “Design, synthesis, and structure-activity relationship of novel orally efficacious pyrazole/sulfonamide based dihydroquinoline gamma-secretase inhibitors” (Bioorg Med Chem Lett, 2009).

Tests used:
[1] = Metabolic stability in mouse liver microsomes at 2 uM after 30 mins in presence of 1 mM UDPGA; format: ADME, Microsome; details: read-out: Stability
Outline: (§1)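 Glucuronidation stability: 2 µM compound incubated 30 min at 37 °C in phosphate buffer with liver microsomes (0.5 mg protein), 1 mM UDPGA, 100 mM MgCl2 and 25 µg/mL alamethicin. Read-out is percent parent compound remaining. Human or mouse microsomes per line.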

[2] = Oxidative metabolic stability in human liver microsomes at 1 uM after 30 mins in presence of 1 mM NADPH; format: ADME, Microsome; details: liver microsomes, read-out: Stability
Outline: (§2)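 Oxidative stability: compound at 1 µM incubated 30 min at 37 °C in phosphate buffer with liver microsomes (0.5 mg/ml protein) plus 1 mM NADPH. Percent parent remaining reported. Human or mouse microsomes per line.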

[3] = test system: Mus musculus; assay: Reduction of cortical abeta40 level in FVB mouse at 30 mg/kg, po after 3 hrs; format: functional; design: scale not given: the % may be the effect or the level left
[4] = test system: Mus musculus; assay: Reduction of cortical abeta40 level in FVB mouse at 3 mg/kg, po after 3 hrs; format: functional; design: scale not given: the % may be the effect or the level left
[5] = Metabolic stability in human liver microsomes at 2 uM after 30 mins in presence of 1 mM UDPGA; format: ADME, Microsome; details: read-out: Stability; outline: as §1
[6] = target: Gamma-secretase; assay: Inhibition of Gamma-secretase in human IMR-32 cells after 2 hrs by ELISA assay; format: cell-based
Outline: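 γ-Secretase came from IMR-32 cell membranes, and compound was first diluted in DMSO. Reaction at 37 °C was started with MBPC-125 Swedish substrate, run for 2 h, then stopped with SDS. Cleaved substrate was measured by Aβ40-specific ELISA. Values are means of three experiments.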

[7] = Solubility in HBSS buffer at 20 mM at pH 7.4 after 1 hr; format: physicochemical
Outline: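 20 mM DMSO stocks serially diluted in DMSO, then diluted 1:200 into HBSS pH 7.4. After 1 h incubation, plates read on a solubility scanner.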

[8] = Oxidative metabolic stability in mouse liver microsomes at 1 uM after 30 mins in presence of 1 mM NADPH; format: ADME, Microsome; details: liver microsomes, read-out: Stability; outline: as §2
[9] = Apparent permeability from apical to basolateral side in MDCK2 cells at 5 uM after 120 mins; format: ADME, cell-based, Canis lupus familiaris, MDCK-II; details: dog, MDCK
Outline: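 Compound at 5 µM in mHBSS pH 7.4 applied to MDCK II cell monolayers for 120 min at 37 °C. Apical and basolateral chambers sampled and analysed by LC/MS/MS.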

remaining at 0.5 h, 2 µM [1]: 91%
remaining at 0.5 h, 1 µM [2]: 1%
remaining at 0.5 h, 2 µM [5]: 77%
IC50 [6]: 0.62 nM
solubility at 1 h [7]: > 100 µM
remaining at 0.5 h, 1 µM [8]: 7%
Papp A→B at 2 h, 5 µM [9]: 19.8 ×10⁻⁶ cm/s
Structure (SMILES): C[C@@H]1c2c[nH]nc2-c2cc(F)ccc2N1S(=O)(=O)c1ccc(Cl)cc1
Activity [3]: 37%
Activity [4]: 7%
